Source: ChEMBL document CHEMBL1914450, “1,7-Naphthyridine 1-oxides as novel potent and selective inhibitors of p38 mitogen activated protein kinase” (J Med Chem, 2011)
Converted amounts (≈) assume the structure as drawn.

Legend:
[1] = Cmax in Wistar rat at 10 mg/kg, po by UPLC-MS/MS analysis; format: ADME, organism-based; parameters: dose 10 mg/kg, route oral; details: in vivo
Summary of the method: (§1)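 Male Wistar rats received 1 mg/kg iv or 10 mg/kg po. Blood was drawn from the retro-orbital plexus at set time points and centrifuged (3000 rpm, 10 min, 4 °C). Plasma was stored at −20 °C and prepared by protein precipitation for analysis. Oral exposure was measured over 0–6 h. Values are mean ± SD, n = 2.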

[2] = Tmax in Wistar rat at 10 mg/kg, po by UPLC-MS/MS analysis; format: ADME, organism-based; parameters: dose 10 mg/kg, route oral; details: in vivo
Summary of the method: (§2)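 Wistar rats dosed 1 mg/kg iv or 10 mg/kg po. Blood drawn from the retro-orbital plexus at set time points. Plasma separated by centrifugation (3000 rpm, 10 min, 4 °C) and stored at −20 °C until analysis. Values are mean of n = 2.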

[3] = (§3) AUC (0 to 6 hrs) in Wistar rat at 10 mg/kg, po by UPLC-MS/MS analysis; format: ADME, organism-based, Plasma; parameters: time < 6 hr, dose 10 mg/kg, route oral; details: Wistar, plasma; summary of the method: as §1
[4] = Half life in Wistar rat at 1 mg/kg, iv by UPLC-MS/MS analysis; format: ADME, organism-based; parameters: dose 1 mg/kg, route intravenous; details: in vivo; summary of the method: as §1
[5] = Clearance in Wistar rat at 1 mg/kg, iv by UPLC-MS/MS analysis; format: ADME, organism-based; parameters: dose 1 mg/kg, route intravenous; details: in vivo; summary of the method: as §1
[6] = Volume of distribution at steady state in Wistar rat at 1 mg/kg, iv by UPLC-MS/MS analysis; format: ADME, organism-based; parameters: dose 1 mg/kg, route intravenous; details: in vivo, read-out: Vdss; summary of the method: as §2
[7] = (§4) Bioavailability in Wistar rat at 10 mg/kg, po and at 1 mg/kg, iv measured up to 6 hrs; format: ADME, organism-based; details: Wistar, in vivo; summary of the method: as §1
[8] = Metabolic stability in rat liver microsomes assessed as metabolic rate at 5 uM after 30 mins by UPLC-MS/MS analysis; format: ADME, Microsome; details: read-out: Activity
Summary of the method: (§5)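 Test compound at 5 μM incubated 30 min at 37 °C with liver microsomes (1 mg/mL protein), with and without NADPH. Parent compound quantified by UPLC-MS/MS. Metabolic rate taken from parent peak area with NADPH versus without.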

[9] = Metabolic stability in human liver microsomes assessed as metabolic rate at 5 uM after 30 mins by UPLC-MS/MS analysis; format: ADME, Microsome; details: read-out: Activity; summary of the method: as §5
[10] = Solubility of the compound at pH 7.4; format: physicochemical; details: buffer
[11] = Solubility of the compound at pH 1.0; format: physicochemical; details: buffer
Rattus norvegicus [12] = test: as §3; format: ADME, organism-based, Plasma; parameters: time < 6 hr, dose 10 mg/kg, route oral; details: in vivo, 6 h; summary of the method: as §1
Rattus norvegicus [13] = test: as §4; format: ADME, organism-based; details: in vivo, 6 h; summary of the method: as §1

| Cmax [1] [nM] | Tmax [2] [h] | AUC(0-t) at 6 h [3] [µM·h] | half-life [4] [h] | clearance [5] [mL/min/kg] | Vd [6] [L/kg] | bioavailability [7] [%] | metabolised at 0.5 h, 5 µM [8] [%] | metabolised at 0.5 h, 5 µM [9] [%] | solubility [10] [µg/mL] | solubility [11] [µg/mL] | AUC (Rattus norvegicus [12]) [µM·h] | F (Rattus norvegicus [13]) [%] | Structure (SMILES) |
| --- | --- | --- | --- | --- | --- | --- | --- | --- | --- | --- | --- | --- | --- |
| 90 | 0.3 | 0.05 | 4.6 | 59 | 10.3 | < 10 |  |  |  |  |  |  | [O-][n+]1ccc2c(-c3ccc(F)cc3F)cc(NC3CCNCC3)nc2c1-c1c(F)cccc1F |
| 200 | 0.3 | 0.48 | 2.3 | 102 | 13.7 | 16 |  |  |  |  |  |  | [O-][n+]1ccc2c(-c3ccc(F)cc3F)cc(C3CCNCC3)nc2c1-c1c(Cl)cccc1Cl |
| 5300 | 3.5 |  | 7.4 |  | 1.7 |  | 9 | < 5 | 27 (≈ 77.5 µM) | 41 (≈ 118 µM) | 29.5 | 38 | Cc1ccccc1-c1c2nccc(-c3ccc(F)cc3F)c2cc[n+]1[O-] |
